MrgX1 allo act: human MrgX1 positive allosteric modulation, primary screen; Q96LB2; MrgX1-HEK293, Fluo-4 calcium flux, FDSS; hits give high values; B-score at 10 µM; 310,000 compounds, 0.63% hits;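 active means plate-corrected calcium response at least 3 library SD above typical, normal starting fluorescence, not activating the receptor alone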;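 further: compound read alongside a low EC10 to EC30 dose of BAM8-22 agonist; peak minus trough fluorescence over baseline measured at the second addition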
Target sequence (Q96LB2 whole entry, looked up): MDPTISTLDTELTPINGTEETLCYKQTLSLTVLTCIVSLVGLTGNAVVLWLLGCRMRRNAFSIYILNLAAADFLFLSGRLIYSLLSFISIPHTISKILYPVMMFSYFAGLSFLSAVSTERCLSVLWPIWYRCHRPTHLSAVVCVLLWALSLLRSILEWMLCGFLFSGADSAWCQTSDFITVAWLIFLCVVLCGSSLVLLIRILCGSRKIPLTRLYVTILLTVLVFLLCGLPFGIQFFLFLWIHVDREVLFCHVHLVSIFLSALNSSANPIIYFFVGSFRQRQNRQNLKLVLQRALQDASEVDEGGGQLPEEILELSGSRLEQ
RGS4 block: inhibitors of human RGS4; P49798; HEK293 M3R/RGS4 inducible, Fluo-4 calcium flux; hits give high values; triggered by carbachol at its EC20; B-score at 10 µM; 310,000 compounds, 0.45% hits;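 active means B-score, a plate-corrected calcium signal, over three deviations above library mean, with baseline fluorescence within five deviations of library mean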;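 further: RGS4 expression induced by doxycycline in cells with stable M3 receptor; B-score is computed from the integrated fluorescence ratio over baseline after carbachol; higher B-score means a larger calcium signal and so more RGS4 inhibition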
Target sequence (P49798 whole entry, looked up): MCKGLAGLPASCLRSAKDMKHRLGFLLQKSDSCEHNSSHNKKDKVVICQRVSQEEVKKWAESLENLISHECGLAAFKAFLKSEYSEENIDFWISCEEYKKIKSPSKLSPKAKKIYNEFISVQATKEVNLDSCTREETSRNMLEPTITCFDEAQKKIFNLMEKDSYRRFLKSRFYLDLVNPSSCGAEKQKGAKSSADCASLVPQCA
RGS4 pot: RGS4 potentiation or activation; HEK293 M3R/inducible RGS4, carbachol calcium flux Fluo4; hits give low values; B-score at 10 µM; AID 463111; 310,000 compounds, 0.92% hits;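 active means B-score of the integrated calcium signal more than 4 SD below the library mean, with starting fluorescence not abnormally high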;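 further: negative B-score means reduced calcium response which marks RGS4 activation or potentiation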
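Assay system: HEK293 FlpIn-TREx cells, stable M3R, doxycycline-inducible RGS4 / Probe or stimulus: carbachol, ECmax concentration / Times: overnight RGS4 induction, 30 min dye load 37 °C, 20 min compound RT / Signal: kinetic calcium fluorescence imaging with Fluo4-AM dye, 2 µM / Measure: Agonist-evoked peak-minus-minimum fluorescence over baseline, integrated ratio, B score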
MrgX1 antag: blocks BAM8-22 activation of human MrgX1 receptor; AID 588676; B-score at 10 µM; 310,000 compounds, 1.3% hits; Q96LB2; MRGX1-HEK293 calcium flux, Fluo-4, BAM8-22 antagonism; hits give low values;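 active means calcium-response B-score plate-corrected more than 3 library SD below zero, starting fluorescence within 5 deviations, no agonist response on first addition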;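 further: peak minus trough fluorescence over baseline after final BAM8-22 challenge near maximal dose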
MrgX1 ag: human MrgX1 receptor agonism, primary screen; Q96LB2; MrgX1-HEK293 cells, Fluo-4 calcium fluorescence, agonist mode; hits give high values; B-score at 10 µM; 310,000 compounds, 0.44% hits; AID 588627;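 active means calcium response B-score plate-corrected fluorescence ratio at least 3 library SD, with starting fluorescence B-score inside 5 SD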
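Test system: HEK293 cells stably expressing human MrgX1 receptor; amount: 15,000 cells per well; doses: compound delivered in addition one of three; times: overnight plating before 1 h dye loading; detection: Fluo-4 NW calcium-flux fluorescence, kinetic read; read-out basis: B-scored fluorescence response ratio; controls: positive and negative controls per plate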
MrgX1 antag conf: reconfirmed antagonist of human MrgX1 receptor signaling | AID 602420 | remaining BAM8-22 calcium response % of control (hits give low values), % at 10 µM | shares compounds with MrgX1 antag | 2,300 compounds, 19% hits | MrgX1-HEK293, BAM8-22 calcium flux, Fluo-4; hits give low values;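 active means remaining agonist calcium response no higher than 100% minus 3 SD of agonist-only control wells, with starting fluorescence near control levels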;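 further: agonist BAM8-22 given at a near maximal EC90 to ECmax level; peak minus minimum fluorescence divided by baseline after agonist addition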
HEK293 Ca flux: MrgX1 antagonist counter-screen hit in parental HEK293 cells | AID 624111 | Fluo-4 calcium fluorescence, FDSS | 4,000 compounds, 2% hits | shares compounds with MrgX1 antag | fluorescence ratio F(max-min)/F0 at 10 µM;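 active means duplicate-averaged calcium fluorescence ratio at least three times the standard deviation of buffer wells, a nonspecific response in parental cells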
HEK293 Ca counter: activity in parental HEK293 cells without MrgX1; shares compounds with MrgX1 antag; parental HEK293 calcium flux, Fluo-4 fluorescence ratio; hits give high values; fluorescence ratio F(max-min)/F0 at 10 µM; 4,000 compounds, 0.4% hits; AID 624114;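 active means calcium fluorescence ratio, averaged over duplicates, at least 3 SD of the buffer-well ratio, meaning a nonspecific response in receptor-free cells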;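 further: untransfected parental HEK293 lacking MrgX1 used as counterscreen for MrgX1 allosteric activators; fluorescence change taken during the second addition on a kinetic imager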
HEK293 Ca cntr2: MrgX1 activator counter-screen hit in parental HEK293 cells; shares compounds with MrgX1 antag; Fluo-4 calcium fluorescence (FDSS); hits give high values; fluorescence ratio F(max-min)/F0 at 10 µM; 4,000 compounds, 8.7% hits; AID 624115;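 active means calcium fluorescence ratio at least three times the spread of buffer wells, meaning a non-specific response in parental cells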
An asterisk follows results filed as active; i = inactive; . = not tested or not shown. Sampled rows, rich in hits. Any-hit rate of the full collection: about 3.5%.

SMILES	MrgX1 allo act	RGS4 block	RGS4 pot	MrgX1 antag	MrgX1 ag	MrgX1 antag conf	HEK293 Ca flux	HEK293 Ca counter	HEK293 Ca cntr2
CN(C)Cc1ccc(F)cc1Sc1ccc(Cl)cc1Cl	i	i	i	i	i	.	.	.	.
CSc1nc(N2CCN(c3ccccc3)CC2)cc(N2CCN(c3ccccc3)CC2)n1	i	i	i	-5.52*	i	i	i	i	i
CCOC(=O)CN(C(=O)CSc1nnc(-c2ccncc2)n1CCCOC)c1ccccc1	i	i	i	i	i	.	.	.	.
CCOC(=O)CCC(=O)O[C@H]1[C@H](O[C@@H]2[C@@H](C)[C@H](O[C@H]3C[C@@](C)(OC)[C@@H](O)[C@H](C)O3)[C@@H](C)C(=O)O[C@H](CC)[C@@](C)(O)[C@H](O)[C@@H](C)C(=O)[C@H](C)C[C@@]2(C)O)O[C@H](C)C[C@@H]1N(C)C	i	i	i	-10.6*	i	i	i	i	i
CCN(C(=O)Cc1c(C(=O)O)n(C)c2ccccc12)c1ccc(F)cc1	i	i	i	-5*	i	i	i	i	i
COC(Cc1n[nH]c(=S)n1-c1ccccc1)OC	i	i	i	i	i	.	.	.	.
O=S(=O)(NCCN1CCCC1)c1ccc(Cl)cc1	i	i	i	-4.76*	i	i	i	i	i
Nc1ccc2c3c(cccc13)C(=O)N(c1ccccc1)C2=O	.	i	i	.	.	.	.	.	.
CC1=C(C#N)CCC(=O)N1Cc1ccc(C)cc1	i	i	i	-7.71*	i	i	i	i	i
CCOC(=O)Cn1c(=O)cc(C)c2ccccc21	i	i	i	-8.48*	i	i	i	i	i
Cc1sc2ncn(CCC(=O)O)c(=O)c2c1C	i	i	i	i	i	.	.	.	.
COC(=O)c1ccc(N2CCCCC2)c(NS(=O)(=O)c2ccc(C)cc2)c1	i	i	i	i	i	.	.	.	.
Cc1ccsc1/C=N/NC(=O)CN1CCN(Cc2ccccc2)CC1	i	i	i	i	i	.	.	.	.
FC(F)Oc1ccccc1/C=N/Nc1nc2ccccc2o1	i	i	i	i	i	.	.	.	.
Cc1noc(C)c1C(=O)Nc1nc2ccc(S(C)(=O)=O)cc2s1	i	i	i	-7.5*	i	i	i	i	i
Cc1ccc(S(=O)(=O)N2CCc3ccccc3C2)cc1	i	i	i	i	i	.	.	.	.
COc1ccc(-c2nc(N3CCC(C)CC3)[nH]c(=O)c2C#N)cc1	i	i	i	-5.63*	i	i	i	i	i
COc1cc(=O)[nH]c(SCC(=O)Nc2ccc3ccccc3c2)n1	i	i	i	i	i	.	.	.	.
Cc1ccccc1-n1c(=O)c2c(n3cnnc13)-c1ccccc1CC21CCCCC1	i	i	i	i	i	.	.	.	.
N=C1SC(c2ccccc2)C(=O)N1c1ncc(Cc2ccccc2)s1 (stereo not drawn)	i	i	i	i	i	.	.	.	.
O=C1CC(C(=O)Nc2nccs2)C(c2ccccc2)O1 (stereo not drawn)	i	i	i	-6.3*	i	i	i	i	i
O=C(O)CCc1ccc(-c2cccs2)n1-c1ccc(C(=O)O)cc1	i	i	i	-4.71*	i	i	i	i	i
Cc1nn2c3c(cnc2c1-c1ccccc1)C(=O)CC(c1ccccc1)C3 (stereo not drawn)	i	i	i	-4.97*	i	i	i	i	i
O=C(NCC(c1ccc(F)cc1)N1CCOCC1)c1ccco1 (stereo not drawn)	i	i	i	i	i	.	.	.	.
COc1ccc(C(=O)Nc2nc(C)c(C(=O)N(C)C)s2)cc1OC	i	i	i	-8.66*	i	i	i	i	i
SMILES	MrgX1 allo act	RGS4 block	RGS4 pot	MrgX1 antag	MrgX1 ag	MrgX1 antag conf	HEK293 Ca flux	HEK293 Ca counter	HEK293 Ca cntr2
O=C(CSc1ccc2nnc(-c3ccc(F)cc3)n2n1)NCC1CCCO1 (stereo not drawn)	i	i	i	i	i	.	.	.	.
COc1ccc(OC)c(Nc2nc3nonc3nc2N2CCCC(C)C2)c1 (stereo not drawn)	i	i	i	-5.48*	i	i	i	i	i
CC(C)c1ccc(NC(=O)Cn2ncn3c(cc4ccccc43)c2=O)cc1	i	i	i	i	i	.	.	.	.
Cc1cc(C)cc(N2C(=O)C3CC=CCC3C2=O)c1 (stereo not drawn)	i	i	i	-5.22*	i	i	i	i	i
CCOC(=O)c1[nH]c(C)c(C(=O)N2CCOCC2)c1C	i	i	i	i	i	.	.	.	.
Cc1nc2n(n1)C(c1ccccc1)C1=C(CC(c3ccco3)CC1=O)N2 (stereo not drawn)	i	i	i	-7.91*	i	i	i	i	i
Cc1cccc(OCC(=O)Nc2ccc(CN3CCOCC3)cc2)c1C	i	i	i	-6.65*	i	i	i	i	i
COc1ccc(OC)c(CCNC(=O)c2ccc3c(c2)N(Cc2ccc(F)cc2)CCS3)c1	i	i	i	i	i	.	.	.	.
O=C(CCn1nc(-c2ccc(Cl)cc2)c2ccccc2c1=O)NCC1CCCO1 (stereo not drawn)	i	i	i	i	i	.	.	.	.
CSCCC(NC(=O)c1ccccc1Br)C(=O)NCCCn1nc(C)cc1C (stereo not drawn)	i	i	i	i	i	.	.	.	.
COC(=O)c1sc(-c2ccc(C(C)(C)C)cc2)cc1NC(=O)c1ccccc1C(=O)O	i	i	i	-7.06*	i	70.4%*	i	i	99.5*
O=C(c1cc(-c2ccccn2)nc2ccc(Br)cc12)N1CCN(S(=O)(=O)c2ccccc2)CC1	i	i	i	-6.7*	i	i	i	i	i
N#Cc1c(C(F)(F)F)cc(-c2ccco2)nc1SCc1ccccn1	i	i	i	-4.65*	i	i	i	i	i
Cc1csc(Sc2nc3c(c(=O)[nH]c(=O)n3C)n2Cc2ccccc2Cl)n1	i	i	i	-8.75*	i	i	i	i	i
COc1c(Cl)cc(Cl)cc1CNCCNCCO	i	i	i	i	i	.	.	.	.
COCCN(C(=S)Nc1ccc(C)cc1C)C(C)c1ccco1 (stereo not drawn)	i	i	i	i	i	.	.	.	.
COc1ccc(CC(NC(C)=O)C(=O)NC2CCN(c3c4c(nc5ncnn35)CCC4)CC2)cc1OC (stereo not drawn)	i	.	.	i	i	.	.	.	.
CCOc1ccc(OCc2ccc(C(=O)N/N=C(\C)c3ccccn3)cc2)cc1	i	i	i	i	i	.	.	.	.

Screening results as filed in PubChem BioAssay.
